Measured values published in ChEMBL document CHEMBL4842372, “Discovery of ARD-2585 as an Exceptionally Potent and Orally Active PROTAC Degrader of Androgen Receptor for the Treatment of Advanced Prostate Cancer” (J Med Chem, 2021).
Calls of active or inactive are those of the source. The rule behind the calls is not given here.

Tests used:
[1] = molecular target: T1, Protein cereblon/Androgen receptor (Homo sapiens, UniProt P10275+Q96SW2); experiment: Protac activity at CRBN/AR in human VCaP cells assessed as reduction in AR protein level at 3 nM after 24 hrs by Western blot analysis relative to control; type: cell-based
T1 sequence (P10275 whole entry, looked up): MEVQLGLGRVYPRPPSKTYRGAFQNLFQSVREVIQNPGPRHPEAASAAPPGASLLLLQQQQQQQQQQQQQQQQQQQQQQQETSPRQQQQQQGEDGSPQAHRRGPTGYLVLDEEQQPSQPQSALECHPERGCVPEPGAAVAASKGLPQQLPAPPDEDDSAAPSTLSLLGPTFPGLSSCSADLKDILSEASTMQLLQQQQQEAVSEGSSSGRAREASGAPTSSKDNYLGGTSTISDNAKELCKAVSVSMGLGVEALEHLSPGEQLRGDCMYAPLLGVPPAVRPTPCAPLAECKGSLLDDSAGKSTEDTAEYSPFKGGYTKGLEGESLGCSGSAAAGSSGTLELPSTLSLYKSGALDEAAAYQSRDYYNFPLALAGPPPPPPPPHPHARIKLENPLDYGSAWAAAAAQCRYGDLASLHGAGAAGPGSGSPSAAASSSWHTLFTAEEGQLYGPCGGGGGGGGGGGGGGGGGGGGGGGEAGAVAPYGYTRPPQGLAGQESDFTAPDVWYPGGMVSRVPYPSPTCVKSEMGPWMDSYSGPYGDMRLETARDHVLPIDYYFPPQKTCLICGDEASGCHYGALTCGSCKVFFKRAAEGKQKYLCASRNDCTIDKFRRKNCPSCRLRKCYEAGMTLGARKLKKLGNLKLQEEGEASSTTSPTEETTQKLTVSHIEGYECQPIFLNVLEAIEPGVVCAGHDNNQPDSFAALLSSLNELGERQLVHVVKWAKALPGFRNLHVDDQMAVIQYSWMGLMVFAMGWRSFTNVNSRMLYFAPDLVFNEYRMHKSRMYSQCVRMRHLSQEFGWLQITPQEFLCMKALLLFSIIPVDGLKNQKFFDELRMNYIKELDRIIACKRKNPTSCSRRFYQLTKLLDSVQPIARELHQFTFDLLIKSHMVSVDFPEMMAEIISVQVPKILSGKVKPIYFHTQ
T1 sequence (Q96SW2 whole entry, looked up): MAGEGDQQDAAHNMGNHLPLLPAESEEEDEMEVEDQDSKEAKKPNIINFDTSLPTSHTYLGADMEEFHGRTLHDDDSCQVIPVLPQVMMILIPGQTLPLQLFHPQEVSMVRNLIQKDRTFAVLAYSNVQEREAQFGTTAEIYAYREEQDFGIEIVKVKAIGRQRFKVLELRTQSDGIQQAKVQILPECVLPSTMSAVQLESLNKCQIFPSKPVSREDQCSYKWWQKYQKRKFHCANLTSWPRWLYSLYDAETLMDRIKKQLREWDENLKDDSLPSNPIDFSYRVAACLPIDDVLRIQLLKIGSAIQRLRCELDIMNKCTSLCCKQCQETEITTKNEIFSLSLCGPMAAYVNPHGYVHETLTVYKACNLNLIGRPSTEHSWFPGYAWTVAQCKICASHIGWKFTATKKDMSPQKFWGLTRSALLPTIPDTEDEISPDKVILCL
How it was run: (§1)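 Western blot of AR after 24 h exposure to a concentration series in ATCC-derived cells, all with 10% FBS at 37 °C and 5% CO2: LNCaP and 22Rv1 in RPMI1640, VCaP in DMEM with Glutamax, MDA-PCa-2b in F-12K. Lysis in RIPA with protease and phosphatase inhibitors, then 4–12% SDS-PAGE and PVDF transfer. Band minus background is normalised to GAPDH.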

[2] = molecular target: Voltage-gated inwardly rectifying potassium channel KCNH2 (Homo sapiens, UniProt Q12809); experiment: Inhibition of human ERG up to 30 uM
Voltage-gated inwardly rectifying potassium channel KCNH2, sequence (Q12809 whole entry): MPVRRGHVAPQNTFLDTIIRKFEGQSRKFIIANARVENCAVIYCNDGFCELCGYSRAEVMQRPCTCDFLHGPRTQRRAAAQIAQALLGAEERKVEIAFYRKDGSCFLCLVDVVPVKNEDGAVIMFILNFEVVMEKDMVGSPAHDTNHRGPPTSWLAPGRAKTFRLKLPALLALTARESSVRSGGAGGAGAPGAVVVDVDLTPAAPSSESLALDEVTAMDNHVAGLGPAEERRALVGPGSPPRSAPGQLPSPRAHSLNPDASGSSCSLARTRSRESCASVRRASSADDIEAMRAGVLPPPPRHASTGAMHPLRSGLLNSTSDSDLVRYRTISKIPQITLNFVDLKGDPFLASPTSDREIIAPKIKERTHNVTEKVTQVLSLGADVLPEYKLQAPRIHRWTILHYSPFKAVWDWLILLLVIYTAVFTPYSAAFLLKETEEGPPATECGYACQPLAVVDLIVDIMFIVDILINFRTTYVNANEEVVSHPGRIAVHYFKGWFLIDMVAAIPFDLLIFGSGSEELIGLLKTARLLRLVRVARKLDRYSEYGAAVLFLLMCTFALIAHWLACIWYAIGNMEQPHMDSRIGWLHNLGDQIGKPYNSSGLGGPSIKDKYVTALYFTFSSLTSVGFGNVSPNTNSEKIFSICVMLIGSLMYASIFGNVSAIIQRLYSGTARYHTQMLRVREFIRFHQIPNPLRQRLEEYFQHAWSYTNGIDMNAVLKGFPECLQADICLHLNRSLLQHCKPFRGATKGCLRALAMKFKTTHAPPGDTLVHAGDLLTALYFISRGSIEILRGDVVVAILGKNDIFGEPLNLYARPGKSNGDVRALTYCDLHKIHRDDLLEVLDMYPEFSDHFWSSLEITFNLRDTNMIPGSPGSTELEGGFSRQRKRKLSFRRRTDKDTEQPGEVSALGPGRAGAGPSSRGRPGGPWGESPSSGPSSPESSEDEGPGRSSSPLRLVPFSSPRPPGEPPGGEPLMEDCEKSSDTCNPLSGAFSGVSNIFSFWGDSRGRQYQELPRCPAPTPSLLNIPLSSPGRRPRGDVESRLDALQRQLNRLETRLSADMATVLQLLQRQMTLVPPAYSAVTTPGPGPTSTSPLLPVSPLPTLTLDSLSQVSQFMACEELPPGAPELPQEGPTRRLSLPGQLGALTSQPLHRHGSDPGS
How it was run: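 hERG potassium channel stably expressed in HEK 293 cells; current recorded by manual patch clamp at 0.3, 1, 3, 10 and 30 μM, in duplicate, for concentration–response.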

[3] = Drug distribution in CB17:SCID mouse xenografted with human VCaP cells assessed as prostate gland to plasma ratio at 20 mg/kg, po measured at 24 hrs by LCMS analysis; type: ADME, organism-based
How it was run: (§2)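 Tumor-bearing male CB17 SCID mice (VCaP xenografts) given one 20 mg/kg oral dose in 100% PEG200, three mice per time point; plasma, tumor, liver, kidney, prostate and heart taken at 1, 6 and 24 h; tissues homogenised in water/acetonitrile, protein precipitated with cold acetonitrile, drug quantified by LC–MS/MS; ratios are tissue over plasma level.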

VCaP [4] = experiment: Antitumor activity against human VCaP cells xenografted in CB17:SCID mouse assessed as tumor growth inhibition at 10 mg/kg, po treated for 37 days relative to control; type: functional; conditions: 888 h, time 37 day, read-out: TGI
[5] = Drug distribution in heart of CB17:SCID mouse xenografted with human VCaP cells at 20 mg/kg, po measured at 1 hrs by LCMS analysis; type: ADME, organism-based; conditions: read-out: Drug uptake; how it was run: as §2
VCaP [6] = experiment: Antitumor activity against human VCaP cells xenografted in CB17:SCID mouse assessed as reduction in AR protein level in tumor at 10 mg/kg, po for 3 days measured at 3 hrs by Western blot analysis; type: functional; conditions: 72 h, time 3 day
How it was run: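 Male CB17 SCID mice bearing subcutaneous VCaP tumors (5 × 10^6 cells in Matrigel); dosed by oral gavage in 100% PEG200 at 10 mg/kg daily for 3 days; tumors harvested 3, 6 and 24 h post-dose, lysed in RIPA, Western blot for AR with GAPDH loading control, bands quantified by densitometry relative to loading control.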

[7] = Drug distribution in CB17:SCID mouse xenografted with human VCaP cells assessed as tumor to plasma ratio at 20 mg/kg, po measured at 24 hrs by LCMS analysis; type: ADME, organism-based; how it was run: as §2
VCaP [8] = experiment: Antitumor activity against human VCaP cells xenografted in CB17:SCID mouse assessed as tumor growth inhibition at 20 mg/kg, po treated for 37 days relative to control; type: functional; conditions: 888 h, time 37 day, read-out: TGI
[9] = molecular target: T1, Protein cereblon/Androgen receptor; experiment: Protac activity at CRBN/AR in human VCaP cells assessed as reduction in AR protein level at 100 nM after 3 hrs in presence of MG-132 by Western blot analysis
[10] = molecular target: T1, Protein cereblon/Androgen receptor; experiment: Protac activity at CRBN/AR in human VCaP cells assessed as reduction in AR protein level at 100 nM after 3 hrs in presence of MLN4924 by Western blot analysis
[11] = system: Protein cereblon/Androgen receptor (Homo sapiens), P10275+Q96SW2 [T878A]; experiment: Protac activity at CRBN/AR T878A mutant in human LNCaP cells assessed as maximal AR degradation at 0.3 nM after 24 hrs by Western blot analysis relative to control; type: cell-based; how it was run: as §1
[12] = molecular target: T1, Protein cereblon/Androgen receptor; experiment: Protac activity at CRBN/AR in human 22Rv1 cells assessed as maximal AR degradation at 0.1 nM after 24 hrs by Western blot analysis relative to control; type: cell-based; how it was run: as §1
[13] = Drug distribution in liver of CB17:SCID mouse xenografted with human VCaP cells at 20 mg/kg, po measured at 1 hrs by LCMS analysis; type: ADME, organism-based; conditions: read-out: Drug uptake; how it was run: as §2
[14] = Drug distribution in CB17:SCID mouse xenografted with human VCaP cells assessed as prostate gland to plasma ratio at 20 mg/kg, po measured at 6 hrs by LCMS analysis; type: ADME, organism-based; how it was run: as §2

CN(c1ccc(C#N)c(Cl)c1)[C@H]1CC[C@H](NC(=O)c2ccc(N3CCN(C4CN(c5ccc6c(c5)C(=O)N(C5CCC(=O)NC5=O)C6=O)C4)CC3)cc2)CC1 (some centres undefined)
inhibition [1]: 80% | inhibition (INH) [2]: Not Active | Kp at 24 h [3]: 0.5 | inhibition in vivo at 10 mg/kg (VCaP [4]): 54.9% | concentration at 1 h [5]: 210 ng/g | inhibition in vivo at 10 mg/kg (VCaP [6]): 78% | Kp at 24 h [7]: 1.4 | inhibition in vivo at 20 mg/kg (VCaP [8]): 74.3% | Activity [9]: inactive | Activity [10]: inactive | Emax [11]: > 95% | Emax [12]: > 95% | concentration at 1 h [13]: 2640 ng/g | Kp at 6 h [14]: 0.6
